This is an account of results in ChEMBL document CHEMBL3351626, “Discovery, structure-activity relationship studies, and anti-nociceptive effects of 1-phenyl-3,6,6-trimethyl-1,5,6,7-tetrahydro-4H-indazol-4-one as novel opioid receptor agonists” (Bioorg Med Chem, 2014).

Structures are written as SMILES. The source made the active and inactive calls. The calls are words filed in the database; no cut-off is given here.

Test [1] concerns the target T1, Mu-type opioid receptor (Homo sapiens, UniProt P35372). Type of test: functional, cell-based, CHO-K1.
Test [2] deals with T1, Mu-type opioid receptor. Description: Agonist activity at human mu opioid receptor expressed in HEK293 cells assessed as inhibition of forskolin-induced cAMP production after 30 mins by HTRF assay. Type of test: functional, cell-based. In general terms: cAMP levels reflect the balance of adenylyl cyclase and phosphodiesterase activity.
Test [3] has as its target Delta-type opioid receptor (Homo sapiens, UniProt P41143). Description: Agonist activity at human delta opioid receptor expressed in HEK293 cells assessed as inhibition of forskolin-induced cAMP production after 30 mins by HTRF assay. In kind it is functional, cell-based.
For test [4], the target named is Kappa-type opioid receptor (Homo sapiens, UniProt P41145). Put plainly: Agonist activity at human kappa opioid receptor expressed in HEK293 cells assessed as inhibition of forskolin-induced cAMP production after 30 mins by HTRF assay. In kind it is functional, cell-based. In outline:
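HEK293 cells stably expressing the mu, delta or kappa opioid receptor, plus parental cells, at 2000 cells/well in DMEM. Compound in HBSS added with 1 µM forskolin and 100 µM IBMX for 30 min at room temperature. d2-cAMP and anti-cAMP antibody in lysis buffer then added. Read 2 h later: excitation 330 nm, emission 620 and 665 nm.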

Test [5] concerns the target Mu-type opioid receptor (Rattus norvegicus, UniProt P33535). Put plainly: Displacement of [3H]-naloxone from rat mu opioid receptor expressed in HEK cells after 60 mins. Type of test: cell-based, HEK293.
For test [6], the system named is Mus musculus. Description: Analgesic activity in iv dosed wild type B6 mouse assessed as basal tail-flick withdrawal latency. In kind it is functional. Put shortly: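 Tail-flick instrument nociception test in wild-type B6 mice. Basal latency measured first, then compound given iv (20, 18.4 or 25 mg/kg depending on compound). Latency read at 10, 20, 30, 40, 50 and 60 min after dosing, reported as test latency minus basal latency. AUC of the time-response curve calculated; ED50 by up-and-down method. n=6 per group.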

For test [7], the system named is Mus musculus. Description: Analgesic activity in wild type B6 mouse assessed as basal tail-flick withdrawal latency at 20 mg/kg, iv injected with 10 mg/kg, sc naloxone 5 mins before compound dosing. In kind it is functional, organism-based. In outline:
(§1)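 Wild-type B6 mice, n=6 per group. Basal tail-flick latency measured first. […] Latency read at 10, 20, 30, 40, 50 and 60 min after dosing. Test minus basal latency plotted against time and AUC calculated.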

Test [8] addresses T1, Mu-type opioid receptor. Description: Agonist activity at myc-tagged mu opioid receptor (unknown origin) expressed in AtT-20 cells assessed as induction of membrane potential hyperpolarization. In kind it is cell-based, AtT20. In outline: (§2)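 Mouse pituitary AtT-20 cells (endogenous GIRK1/GIRK2) electroporated with myc-MOR plasmid or vehicle and seeded. After 24 h, serum-starved 3 h, then loaded with blue membrane potential dye for 0.5 h at 25 °C. Vehicle or compound added and potassium conductance read as fluorescence over about 175 s.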

The target of test [9] is T1, Mu-type opioid receptor. Put plainly: Agonist activity at myc-tagged mu opioid receptor (unknown origin) expressed in AtT-20 cells assessed as induction of membrane potential hyperpolarization in presence of 1 uM naloxone. In kind it is cell-based. Conditions: AtT20. Put shortly: as §2
The subject of test [10] is Mus musculus. Description: Analgesic activity in wild type B6 mouse assessed as basal tail-flick withdrawal latency at 18.4 mg/kg, iv injected with 10 mg/kg, sc naloxone 5 mins before compound dosing. Type of test: functional, organism-based. Put shortly:
as §1

Test [11] has as its system Mus musculus. Description: Analgesic activity in wild type B6 mouse assessed as basal tail-flick withdrawal latency at 25 mg/kg, iv injected with 10 mg/kg, sc naloxone 5 mins before compound dosing. In kind it is functional, organism-based. Put shortly:
as §1

T1 sequence (P35372 whole entry): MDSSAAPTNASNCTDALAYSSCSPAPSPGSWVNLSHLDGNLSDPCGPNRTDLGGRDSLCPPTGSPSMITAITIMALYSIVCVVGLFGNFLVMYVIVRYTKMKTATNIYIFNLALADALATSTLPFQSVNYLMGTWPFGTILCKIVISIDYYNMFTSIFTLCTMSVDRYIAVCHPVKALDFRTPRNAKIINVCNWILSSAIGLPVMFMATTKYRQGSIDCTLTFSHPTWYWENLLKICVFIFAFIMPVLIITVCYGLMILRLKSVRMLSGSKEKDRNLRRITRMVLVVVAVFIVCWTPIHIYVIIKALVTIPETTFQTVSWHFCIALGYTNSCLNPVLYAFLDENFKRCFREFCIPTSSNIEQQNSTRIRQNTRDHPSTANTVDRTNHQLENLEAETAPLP
Sequence of Delta-type opioid receptor (P41143 whole entry): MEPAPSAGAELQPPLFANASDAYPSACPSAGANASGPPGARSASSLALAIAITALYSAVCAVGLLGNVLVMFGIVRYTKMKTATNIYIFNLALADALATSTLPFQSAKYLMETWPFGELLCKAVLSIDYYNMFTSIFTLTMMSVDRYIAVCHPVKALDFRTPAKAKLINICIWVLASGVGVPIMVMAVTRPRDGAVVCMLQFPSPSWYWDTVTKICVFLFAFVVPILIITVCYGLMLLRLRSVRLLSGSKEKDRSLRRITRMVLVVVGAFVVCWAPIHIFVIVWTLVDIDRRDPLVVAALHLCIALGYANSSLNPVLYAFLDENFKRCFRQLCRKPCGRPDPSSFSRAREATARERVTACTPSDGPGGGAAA
Sequence of Kappa-type opioid receptor (P41145 whole entry): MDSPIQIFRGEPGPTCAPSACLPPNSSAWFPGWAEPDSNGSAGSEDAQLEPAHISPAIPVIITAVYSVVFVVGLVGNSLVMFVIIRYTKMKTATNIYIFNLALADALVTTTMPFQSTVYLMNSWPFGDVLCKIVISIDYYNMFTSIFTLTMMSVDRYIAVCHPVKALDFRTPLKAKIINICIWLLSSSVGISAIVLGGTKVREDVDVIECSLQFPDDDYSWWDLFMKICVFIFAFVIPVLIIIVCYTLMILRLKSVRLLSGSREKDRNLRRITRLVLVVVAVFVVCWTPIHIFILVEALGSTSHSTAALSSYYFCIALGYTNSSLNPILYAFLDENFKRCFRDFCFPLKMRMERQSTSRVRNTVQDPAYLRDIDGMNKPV
Sequence of Mu-type opioid receptor (Rattus norvegicus, UniProt P33535) (P33535 whole entry): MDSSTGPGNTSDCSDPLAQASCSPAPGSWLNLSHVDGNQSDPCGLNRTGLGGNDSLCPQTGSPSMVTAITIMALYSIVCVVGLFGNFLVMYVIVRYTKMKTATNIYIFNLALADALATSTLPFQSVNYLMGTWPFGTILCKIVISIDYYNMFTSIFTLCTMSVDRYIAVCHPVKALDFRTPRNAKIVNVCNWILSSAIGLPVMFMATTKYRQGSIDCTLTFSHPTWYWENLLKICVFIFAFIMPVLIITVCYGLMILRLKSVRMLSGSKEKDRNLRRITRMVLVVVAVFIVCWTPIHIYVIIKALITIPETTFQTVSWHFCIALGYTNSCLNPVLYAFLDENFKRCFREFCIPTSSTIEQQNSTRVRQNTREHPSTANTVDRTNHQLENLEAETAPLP

With `Cc1cccc(-n2nc(C)c3c2CC(C)(C)CC3=O)c1C`, it took 8900 nM to reach a half-maximal effect on Mu-type opioid receptor [1] (EC50).
Same read-out and setting: to `Cc1nn(-c2ccccc2Cl)c2c1C(=O)CC(C)(C)C2` belongs 2280 nM; to `Cc1nn(-c2ccc(Cl)cc2)c2c1C(=O)CC(C)(C)C2`, 13600 nM.
On to `Cc1nn(-c2ccc(Cl)cc2Cl)c2c1C(=O)CC(C)(C)C2`, for which, at Mu-type opioid receptor [1], the EC50 – broadly, the midpoint of the concentration-response curve – amounted to 150 nM. The IC50 (usually the concentration needed to halve the response being measured) came out at 7890 nM at Mu-type opioid receptor [2], 10000 nM in [3] and 2650 nM in test [4].
For `Cc1nn(-c2ccccc2Br)c2c1C(=O)CC(C)(C)C2`, the EC50 on Mu-type opioid receptor [1] stood at 1120 nM.
On the same count and under the same terms, to `Cc1ccc(C)c(-n2nc(C)c3c2CC(C)(C)CC3=O)c1` belongs 10000 nM; to `Cc1nn(-c2ccc(F)cc2F)c2c1C(=O)CC(C)(C)C2`, 10300 nM.
As for `Cc1nn(-c2ccc(Br)cc2Br)c2c1C(=O)CC(C)(C)C2`, the figures for the EC50 on Mu-type opioid receptor [1] and at Mu-type opioid receptor [8] were 41 nM and 5490 nM, respectively. Also, the affinity on Mu-type opioid receptor [5] corresponds to a Ki of 470 nM. Moreover, the IC50 on Mu-type opioid receptor [2] turned out to be 730 nM; in [3], 1690 nM; in [4] it was 410 nM. For the same molecule, the ED50 (commonly the dose at which the effect has come halfway, by size or by number of responders) in the test on Mus musculus [6] is 8.4 mg/kg. Besides, the outcome with Mus musculus [7] and on Mu-type opioid receptor [9] was inactive.
For the molecule `Cc1cc(Cl)ccc1-n1nc(C)c2c1CC(C)(C)CC2=O`, the EC50 at Mu-type opioid receptor [1] amounted to 370 nM. Also, at Mu-type opioid receptor [5], the Ki (commonly the dissociation constant of the complex between target and ligand, obtained from inhibition or displacement) was over 100000 nM.
In turn, `Cc1nn(-c2cc(Cl)ccc2Cl)c2c1C(=O)CC(C)(C)C2` showed an EC50 on Mu-type opioid receptor [1] of 2890 nM.
Still for that read-out and setting: to `COC(=O)c1ccc(-n2nc(C)c3c2CC(C)(C)CC3=O)cc1` belongs 10000 nM.
Same read-out and setting: to `CC1(C)CC(=O)c2c(C(F)(F)F)nn(-c3ccc(Cl)cc3Cl)c2C1` belongs 1540 nM.
The same measure, in the same setting: as for `Cc1nn(-c2ccc(Cl)cc2Cl)c2c1C(=O)CCC2`, the figure is 13600 nM; as for `Cc1nn(-c2ccc(Br)cc2)c2c1C(=O)CC(C)(C)C2`, 9910 nM.
Molecule `Cc1nn(-c2cccc(Cl)c2)c2c1C(=O)CC(C)(C)C2` displayed an EC50 at Mu-type opioid receptor [1] of over 100000 nM.
On the same count and under the same terms, as for `Cc1nn(-c2ccccc2)c2c1C(=O)CC(C)(C)C2`, the figure is over 100000 nM.
The same measure, in the same setting: to `COc1ccc(-n2nc(C)c3c2CC(C)(C)CC3=O)cc1` belongs 18400 nM; to `Cc1n[nH]c2c1C(=O)CC(C)(C)C2`, over 100000 nM.
As for `Cc1nn(-c2ccc(Cl)cc2Br)c2c1C(=O)CC(C)(C)C2`, the half-maximal effective concentration (EC50) at Mu-type opioid receptor [1] was 41 nM; on Mu-type opioid receptor [8], 100 nM. At Mu-type opioid receptor [5], this molecule registered an inhibition constant Ki of 610 nM. The IC50 on Mu-type opioid receptor [2] came to 3300 nM; in [3], 3380 nM; in [4], 570 nM. For the same molecule, in the test on Mus musculus [6], the ED50 turned out to be 10.9 mg/kg. Further, the outcome in the test on Mus musculus [10] and at Mu-type opioid receptor [9] was inactive.
The molecule `Cc1ccccc1-n1nc(C)c2c1CC(C)(C)CC2=O` gave an EC50 on Mu-type opioid receptor [1] of 4720 nM.
Molecule `Cc1ccc(-n2nc(C)c3c2CC(C)(C)CC3=O)c(C)c1` showed an EC50 on Mu-type opioid receptor [1] of 370 nM. Moreover, the affinity on Mu-type opioid receptor [5], expressed as Ki, was 3930 nM.
As for `CCc1ccccc1-n1nc(C)c2c1CC(C)(C)CC2=O`, a half-maximal response at Mu-type opioid receptor [1] (EC50) required 19000 nM.
Consider `CCOC(=O)c1ccccc1-n1nc(C)c2c1CC(C)(C)CC2=O`, for which, on Mu-type opioid receptor [1], the concentration for a half-maximal effect (EC50) was determined as 30200 nM.
Consider `Cc1ccc(-n2nc(C)c3c2CC(C)(C)CC3=O)c(Br)c1`, for which the figures for the EC50 on Mu-type opioid receptor [1] and on Mu-type opioid receptor [8] were 41 nM and 200 nM, respectively. Moreover, on Mu-type opioid receptor [5], the Ki came out at 740 nM. In addition, the figures for the IC50 (at Mu-type opioid receptor [2]; in test [3]; in test [4]) were 6000 nM, over 100000 nM and 370 nM, respectively. For the same molecule, the ED50 with Mus musculus [6] came out at 26.6 mg/kg. Further, the result with Mus musculus [11] and on Mu-type opioid receptor [9] was inactive.
On Mu-type opioid receptor [1], `Cc1nn(-c2ccc(Br)cc2Br)c2c1C(O)CC(C)(C)C2` (stereo not given) yielded a concentration giving a half-maximal response (EC50) of 100 nM. The molecule also gave a Ki at Mu-type opioid receptor [5] of over 100000 nM. The results for the concentration for half-maximal inhibition (IC50) (at Mu-type opioid receptor [2]; in [3]; in test [4]) were 3380 nM, over 100000 nM and 1100 nM, respectively.
On to `CC1(C)CC(=O)c2c(C3CC3)nn(-c3ccc(Cl)cc3Cl)c2C1`, for which the EC50 at Mu-type opioid receptor [1] came to 370 nM. Moreover, the affinity at Mu-type opioid receptor [5], expressed as Ki, was 1300 nM.
